Laboratory results: PMC8501901 (Proceedings of the National Academy of Sciences of the …, 2021)
Where a SMILES comes first, the peptide text is derived from it. Where no end group is shown, it is not given here. The star is where a group is joined. Myristoyl = CCCCCCCCCCCCCC(=O)*

Key:
[1] = test system: MDA-MB-231 tumors; assay: MDA-MB-231 orthotopic breast cancer xenograft in NOD-SCID mice; assay type: in vivo; details: 10 mg/kg intratumor on alternate days; four mice
Summary of the method: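 Female 6–8-wk-old NOD-SCID mice received 4 × 10^6 MDA-MB-231-Luc cells in 100 μL PBS into the mammary fat pad. At ~100 mm3, mice were randomized to PBS, a non-myristoylated control peptide, or test peptide (10 mg/kg), given intratumorally on alternate days. Caliper measurements three times weekly; V = (W2 × L)/2. Endpoint at ~2,000 mm3.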

[2] = test system: PKC-ζ; assay: In vitro kinase assay, immunoprecipitated PKC, MBP substrate, γ-[32P]ATP; assay type: biochemical
Summary of the method: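 Atypical isoform, HA-tagged and overexpressed in HEK-293T; anti-HA immunoprecipitate from 100 μg lysate. Autoradiography of 32P-MBP after SDS-PAGE, with anti-HA and anti-MBP immunoblots for quantification.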

[3] = biological target: PKCθ (Homo sapiens, UniProt Q04759); assay: In vitro kinase assay, immunoprecipitated PKC, MBP substrate, γ-[32P]ATP; assay type: biochemical
PKCθ, sequence (Q04759 whole entry, canonical isoform): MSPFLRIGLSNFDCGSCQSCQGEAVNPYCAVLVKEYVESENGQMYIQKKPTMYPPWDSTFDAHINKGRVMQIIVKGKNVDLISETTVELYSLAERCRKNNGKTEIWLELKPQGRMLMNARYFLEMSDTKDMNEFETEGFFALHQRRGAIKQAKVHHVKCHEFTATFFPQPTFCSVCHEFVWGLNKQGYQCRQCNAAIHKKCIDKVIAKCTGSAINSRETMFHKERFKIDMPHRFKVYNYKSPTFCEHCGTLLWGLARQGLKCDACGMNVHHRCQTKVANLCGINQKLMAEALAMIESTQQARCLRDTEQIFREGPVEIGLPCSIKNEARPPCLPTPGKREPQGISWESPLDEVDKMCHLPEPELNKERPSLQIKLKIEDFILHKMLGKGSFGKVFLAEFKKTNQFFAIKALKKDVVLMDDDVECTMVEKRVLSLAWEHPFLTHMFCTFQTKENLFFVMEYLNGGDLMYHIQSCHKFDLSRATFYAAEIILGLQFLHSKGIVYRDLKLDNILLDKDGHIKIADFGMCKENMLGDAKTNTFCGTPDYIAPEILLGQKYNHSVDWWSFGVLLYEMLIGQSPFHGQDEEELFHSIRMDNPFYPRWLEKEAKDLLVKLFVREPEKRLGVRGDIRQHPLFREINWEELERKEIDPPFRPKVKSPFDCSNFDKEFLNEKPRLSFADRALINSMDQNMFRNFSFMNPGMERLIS
Summary of the method: (§1)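 Novel PKC isoforms were HA-tagged, expressed in HEK-293T and pulled down with anti-HA beads (100 μg lysate). Reaction 30 min at 32 °C; 32P-MBP read by autoradiography and normalized via HA/MBP immunoblots. Means of three independent experiments.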

[4] = biological target: T1, PKCε (Homo sapiens, UniProt Q02156); assay: as above; assay type: biochemical
T1 sequence (Q02156 1-737): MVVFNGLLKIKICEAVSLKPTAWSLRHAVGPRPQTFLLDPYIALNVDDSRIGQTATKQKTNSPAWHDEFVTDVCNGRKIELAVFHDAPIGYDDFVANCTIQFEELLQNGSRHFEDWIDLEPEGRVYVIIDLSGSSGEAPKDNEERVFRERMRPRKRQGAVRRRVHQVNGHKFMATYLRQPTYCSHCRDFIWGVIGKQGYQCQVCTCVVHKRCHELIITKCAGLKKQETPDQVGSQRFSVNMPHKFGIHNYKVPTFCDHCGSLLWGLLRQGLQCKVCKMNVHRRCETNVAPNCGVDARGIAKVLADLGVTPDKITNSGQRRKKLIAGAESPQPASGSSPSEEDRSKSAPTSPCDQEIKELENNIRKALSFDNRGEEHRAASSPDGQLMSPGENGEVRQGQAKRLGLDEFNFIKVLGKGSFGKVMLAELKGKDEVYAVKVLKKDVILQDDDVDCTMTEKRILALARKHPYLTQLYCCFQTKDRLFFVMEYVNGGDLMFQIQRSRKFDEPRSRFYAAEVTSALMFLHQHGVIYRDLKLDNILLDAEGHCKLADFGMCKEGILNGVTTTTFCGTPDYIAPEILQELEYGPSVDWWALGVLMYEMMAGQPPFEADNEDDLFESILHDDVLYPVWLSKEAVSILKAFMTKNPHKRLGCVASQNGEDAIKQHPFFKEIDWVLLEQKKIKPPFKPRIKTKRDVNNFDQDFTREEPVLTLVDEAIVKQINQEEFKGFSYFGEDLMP
Summary of the method: as §1

[5] = test system: MCF-7 cells; assay: Western blot of DNA damage response markers and PKC-η after etoposide; assay type: cell-based, human; details: peptide 2 μM, etoposide 50 μM
Summary of the method: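 MCF-7 treated with peptides (2 μM), then etoposide (50 μM). Lysed 30 min after etoposide addition, then Western blot with specific antibodies for phospho-γ-H2AX, Chk1, Chk2, ATM and ATR; Hsp90 and β-actin as loading controls. A non-myristoylated, cell-impermeant peptide served as control. Three independent experiments.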

[6] = biological target: PKCδ (Homo sapiens, UniProt Q05655); assay: In vitro kinase assay, immunoprecipitated PKC, MBP substrate, γ-[32P]ATP; assay type: biochemical
PKCδ, sequence (Q05655 whole entry): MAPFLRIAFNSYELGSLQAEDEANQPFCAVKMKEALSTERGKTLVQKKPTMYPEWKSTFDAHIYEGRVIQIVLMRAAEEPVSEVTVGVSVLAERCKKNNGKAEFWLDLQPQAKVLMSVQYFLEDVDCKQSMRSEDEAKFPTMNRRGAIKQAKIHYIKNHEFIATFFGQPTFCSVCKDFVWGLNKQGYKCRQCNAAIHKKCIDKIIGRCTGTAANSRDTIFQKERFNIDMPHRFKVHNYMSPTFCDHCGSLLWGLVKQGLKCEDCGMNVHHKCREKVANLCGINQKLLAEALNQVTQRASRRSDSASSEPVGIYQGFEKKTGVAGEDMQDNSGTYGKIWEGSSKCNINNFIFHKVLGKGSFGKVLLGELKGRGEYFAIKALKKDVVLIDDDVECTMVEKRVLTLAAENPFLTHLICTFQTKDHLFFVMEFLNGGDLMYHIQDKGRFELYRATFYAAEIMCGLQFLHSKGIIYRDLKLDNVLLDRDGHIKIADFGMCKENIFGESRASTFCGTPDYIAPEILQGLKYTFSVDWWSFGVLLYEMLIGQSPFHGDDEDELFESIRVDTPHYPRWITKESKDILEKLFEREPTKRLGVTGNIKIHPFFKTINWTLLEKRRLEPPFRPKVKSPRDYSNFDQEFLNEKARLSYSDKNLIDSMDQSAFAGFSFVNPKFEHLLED
Summary of the method: as §1

[7] = test system: PKC-α; assay: In vitro kinase assay, immunoprecipitated PKC, MBP substrate, γ-[32P]ATP; assay type: biochemical; details: PMA and CaCl2
Summary of the method: (§2)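 HA-tagged classical PKC was overexpressed in HEK-293T, and lysate (100 μg) was immunoprecipitated with immobilized anti-HA. Incubated 30 min, 32 °C. 32P-MBP detected by SDS-PAGE/autoradiography; HA and MBP then immunoblotted and band signals quantified.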

[8] = test system: MDA-MB-231 tumors; assay: MDA-MB-231 orthotopic breast cancer xenograft in NSG mice; assay type: in vivo
[9] = test system: MDA-MB-231 breast cancer cells; assay: Cell viability; assay type: cell-based, human; details: XTT; peptide concentration 10 μM; three independent experiments
Summary of the method: (§3)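 Cells seeded at 5 × 10^3/well and grown 16 to 24 h. N-terminally myristoylated peptides were added in serum-free medium for 4 h, then serum was replenished for 24 h. XTT absorbance was read and converted to cell number with a per-line standard curve (1.25 to 20 × 10^3 cells plated, assayed after 24 h). At least three repeats, each in triplicate.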

[10] = biological target: PKCη (Homo sapiens, UniProt P24723); assay: In vitro kinase assay, immunoprecipitated PKC, MBP substrate, γ-[32P]ATP; assay type: biochemical; details: for inhibition of kinase activity of PKCη: even at 10 μΜ peptide, MBP substrate
PKCη, sequence (P24723 whole entry): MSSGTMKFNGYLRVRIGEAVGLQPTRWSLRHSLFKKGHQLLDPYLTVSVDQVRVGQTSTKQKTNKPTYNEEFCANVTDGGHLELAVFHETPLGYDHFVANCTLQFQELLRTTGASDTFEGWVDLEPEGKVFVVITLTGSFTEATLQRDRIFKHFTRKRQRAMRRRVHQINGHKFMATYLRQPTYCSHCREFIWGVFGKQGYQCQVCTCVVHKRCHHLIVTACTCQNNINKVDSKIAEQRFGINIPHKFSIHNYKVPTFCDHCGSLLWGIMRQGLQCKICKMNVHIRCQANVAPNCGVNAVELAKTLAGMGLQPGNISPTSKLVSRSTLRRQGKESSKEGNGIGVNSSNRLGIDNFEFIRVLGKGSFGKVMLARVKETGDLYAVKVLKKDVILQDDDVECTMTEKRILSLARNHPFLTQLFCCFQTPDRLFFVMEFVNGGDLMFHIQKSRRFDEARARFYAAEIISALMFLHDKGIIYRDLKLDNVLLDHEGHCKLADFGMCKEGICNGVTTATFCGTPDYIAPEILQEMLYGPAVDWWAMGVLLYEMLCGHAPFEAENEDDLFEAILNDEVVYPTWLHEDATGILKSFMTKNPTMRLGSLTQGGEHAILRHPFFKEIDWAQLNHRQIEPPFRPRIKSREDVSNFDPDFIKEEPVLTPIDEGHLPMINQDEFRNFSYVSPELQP
Summary of the method: as §1

[11] = test system: nontransformed MCF10A cells; assay: Cell viability; assay type: cell-based, human; details: XTT; peptide concentration 10 μM; three independent experiments
Summary of the method: as §3

[12] = test system: U251 MG glioblastoma cancer cells; assay: Cell viability; assay type: cell-based, human; details: XTT; peptide concentration 10 μM; three independent experiments
Summary of the method: as §3

[13] = test system: PKC-η (Ser675, Thr655) in MCF-7 cells; assay: Western blot of PKC-η priming-site phosphorylation; assay type: cell-based, human; details: peptide 10 μM for 4 h, with/without MG132 10 μM, immunoblot
[14] = test system: PKC-γ; assay: In vitro kinase assay, immunoprecipitated PKC, MBP substrate, γ-[32P]ATP; assay type: biochemical; details: PMA and CaCl2
Summary of the method: as §2

[15] = test system: MCF-7 cells; assay: Cell death with etoposide-induced DNA damage; assay type: cell-based, human; details: uPEP2 2 μM followed by etoposide 50 μM for 48 h, means of at least three experiments
[16] = test system: MCF-7 breast cancer cells; assay: Cell viability; assay type: cell-based, human; details: XTT; peptide concentration 10 μM; three independent experiments
Summary of the method: as §3

[17] = test system: PKC-η; assay: Kinase assay with the peptide as substrate; assay type: biochemical; details: γ-ATP
[18] = test system: PKC-ε; assay: Kinase assay with the peptide as substrate; assay type: biochemical; details: γ-ATP

Compound: CCCCCCCCCCCCCC(=O)N[C@@H](CCSC)C(=O)N[C@@H](C)C(=O)N[C@@H](CO)C(=O)N[C@@H](CCCNC(=N)N)C(=O)NCC(=O)N[C@@H](C)C(=O)N[C@@H](CC(C)C)C(=O)N[C@@H](CCCNC(=N)N)C(=O)N[C@@H](CCCNC(=N)N)C(=O)N[C@@H](CS)C(=O)N[C@@H](CC(C)C)C(=O)N[C@@H](CO)C(=O)N1CCC[C@H]1C(=O)NCC(=O)N[C@@H](CC(C)C)C(=O)N1CCC[C@H]1C(=O)N[C@@H](CCCNC(=N)N)C(=O)N[C@@H](CC(C)C)C(=O)N[C@@H](CC(C)C)C(=O)N[C@@H](Cc1c[nH]cn1)C(=O)N[C@@H](CC(C)C)C(=O)N[C@@H](CO)C(=O)N[C@@H](CCCNC(=N)N)C(=O)NCC(=O)N[C@@H](CC(C)C)C(=O)N[C@@H](C)C(N)=O [uPEP2] (Myristoyl-MASRGALRRCLSPGLPRLLHLSRGLA-NH2)
- growth (volume) of MDA-MB-231 tumors in NOD-SCID mice [1]: inhibited the growth
- effect on kinase activity of PKC-ζ (atypical) [2]: did not affect
- IC50 [3]: ~2000 nM
- IC50 [4]: ~2000 nM
- PKC-η protein in etoposide-treated cells [5]: enhanced degradation
- etoposide-promoted phosphorylation of ATM, ATR, Chk1 and Chk2 ([5]; lysis 30 min after etoposide): markedly decreased
- phosphorylation of γ-H2AX upon etoposide ([5]; lysis 30 min after etoposide): markedly increased
- IC50 [6]: ~2000 nM
- effect on kinase activity of PKC-α (classical) [7]: did not affect
- breast tumor mass, NSG mice ([8]; 10 mg/kg intratumor on alternate days, five animals/group): significantly attenuates
- growth (volume) of MDA-MB-231 tumors in NSG mice ([8]; 10 mg/kg intratumor on alternate days, five mice/group): inhibited the growth
- expression levels of classical PKC-α, PKC-γ and atypical PKC-ζ in tumors ([8]; immunoblot of tumor extracts): not affected
- protein levels of novel PKC-η and PKC-ε in tumors ([8]; immunoblot of tumor extracts, NSG and NOD-SCID mice): lower protein levels
- phosphorylation of PKC substrates in tumors ([8]; phospho-(Ser) PKC substrate antibody, tumors grown in NSG or NOD-SCID mice): lower
- apoptosis in tumors (TUNEL assay) ([8]; tumor tissue slides at end of experiment): increased apoptosis
- cell viability of MDA-MB-231 [9]: reduces cell viability
- IC50 [10]: ~2000 nM
- cell viability of MCF10A [11]: did not affect
- cell viability of U251 MG [12]: reduces cell viability
- phosphorylation of PKC-η priming sites Ser675 and Thr655 [13]: diminished
- effect on kinase activity of PKC-γ (classical) [14]: did not affect
- cell death in the presence of both agents (uPEP2 and etoposide) [15]: 95 to 100%
- cell viability of MCF-7 [16]: reduces cell viability

Compound: Myr-MASRGS/TLRRCLSPGLPRLLHLSRGLA [uPEP2[A6S]]
- phosphorylation of the peptide as substrate of PKC-η [17]: excellent substrate
- phosphorylation of the peptide as substrate of PKC-ε [18]: excellent substrate

Compound: Myristoyl-CLSPGLPRLLHLSRGLA [uPEP2(10–26)]
- inhibition of kinase activity of PKCη [10]: weak inhibitory effects

Compound: Myristoyl-MASRGALRRCLSPGLPR [uPEP2(1–17)]
- cell viability of MDA-MB-231 [9]: partial inhibition

Compound: Myristoyl-MLLHLSRGLA [uPEP2(18–26)]
- cell viability of MDA-MB-231 [9]: less effective
- cell viability of U251 MG [12]: less effective
- cell viability of MCF-7 [16]: less effective

Compound: Myristoyl-TRKRQRAMRRVHQING [η-PS, reference compound]
- cell viability of MDA-MB-231 [9]: less effective
- inhibition of kinase activity of PKCη [10]: weak inhibitory effects
- cell viability of U251 MG [12]: less effective
- cell viability of MCF-7 [16]: less effective
